# Test results: ChEMBL document CHEMBL1139577, “Discovery of 3-OH-3-methylpipecolic hydroxamates: potent orally active inhibitors of aggrecanase and MMP-13” (Bioorg Med Chem Lett, 2005)
# Biological target: Matrix metalloproteinase-9 (Homo sapiens, UniProt P14780)
# Assay: Inhibitory concentration against MMP-9
# Conditions: not given
# Sequence of Matrix metalloproteinase-9 (P14780 whole entry): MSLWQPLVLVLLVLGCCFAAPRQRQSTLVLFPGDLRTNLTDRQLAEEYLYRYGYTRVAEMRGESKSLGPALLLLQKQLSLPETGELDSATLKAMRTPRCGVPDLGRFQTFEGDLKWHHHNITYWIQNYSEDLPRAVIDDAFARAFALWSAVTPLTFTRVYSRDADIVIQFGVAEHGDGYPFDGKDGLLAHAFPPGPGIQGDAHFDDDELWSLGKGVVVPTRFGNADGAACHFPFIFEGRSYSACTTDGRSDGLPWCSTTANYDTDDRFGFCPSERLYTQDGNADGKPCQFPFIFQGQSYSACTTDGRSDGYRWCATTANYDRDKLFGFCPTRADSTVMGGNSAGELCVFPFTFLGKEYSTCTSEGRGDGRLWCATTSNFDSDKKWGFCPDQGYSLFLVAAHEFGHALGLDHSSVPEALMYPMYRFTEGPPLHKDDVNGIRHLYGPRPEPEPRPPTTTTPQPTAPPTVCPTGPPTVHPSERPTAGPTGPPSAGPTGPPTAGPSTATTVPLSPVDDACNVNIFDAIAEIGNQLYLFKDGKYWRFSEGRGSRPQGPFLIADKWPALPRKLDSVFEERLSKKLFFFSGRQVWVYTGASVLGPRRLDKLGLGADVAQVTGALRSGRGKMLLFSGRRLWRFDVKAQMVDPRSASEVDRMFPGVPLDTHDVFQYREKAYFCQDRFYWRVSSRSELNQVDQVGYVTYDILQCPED
row,Structure (SMILES),IC50 [nM]
1,C[C@@]1(O)CCCN(S(=O)(=O)c2ccc(OCc3ccc(F)cc3Cl)cc2)[C@H]1C(=O)NO,11

# Test system: Cricetinae gen. sp.
# Assay: Potent inhibition of MMP-13 induced collagen degradation in hamster knee joints
# Assay type: functional, Cricetulus griseus
# Conditions: Knee joint
row,Structure (SMILES),ED50 [mg/kg]
1,C[C@@]1(O)CCCN(S(=O)(=O)c2ccc(OCc3ccc(F)cc3Cl)cc2)[C@H]1C(=O)NO,13

# Test system: not listed separately
# Assay: Inhibitory concentration against MMP-13
# Conditions: not given
row,Structure (SMILES),IC50 [nM]
1,C[C@@]1(O)CCCN(S(=O)(=O)c2ccc(OCc3ccnc(Cl)c3)cc2)[C@H]1C(=O)NO,0.43
2,C[C@@]1(O)CCCN(S(=O)(=O)c2ccc(OCc3cccc4cccnc34)cc2)[C@H]1C(=O)NO,4.1
3,COc1ccccc1COc1ccc(S(=O)(=O)N2CCC[C@@](C)(O)[C@@H]2C(=O)NO)cc1,18
4,Cc1ccc(F)cc1COc1ccc(S(=O)(=O)N2CCC[C@@](C)(O)[C@@H]2C(=O)NO)cc1,2.5
5,Cc1ccccc1COc1ccc(S(=O)(=O)N2CCC[C@@](C)(O)[C@@H]2C(=O)NO)cc1,0.65
6,C[C@@]1(O)CCCN(S(=O)(=O)c2ccc(OCc3ccccc3Cl)cc2)[C@H]1C(=O)NO,1
7,C[C@@]1(O)CCCN(S(=O)(=O)c2ccc(OCc3ccc(Cl)cc3F)cc2)[C@H]1C(=O)NO,0.87
8,CCCC[C@]1(O)CCCN(S(=O)(=O)c2ccc(OCc3ccc(F)cc3)cc2)[C@H]1C(=O)NO,4.9
9,C[C@@]1(O)CCCN(S(=O)(=O)c2ccc(OCc3cccc(Cl)c3)cc2)[C@H]1C(=O)NO,2.5
10,C[C@]1(O)CCCN(S(=O)(=O)c2ccc(OCc3ccc(F)cc3)cc2)[C@H]1C(=O)NO,6.5
11,C[C@@]1(O)CCCN(S(=O)(=O)c2ccc(OCc3ccncc3)cc2)[C@H]1C(=O)NO,2
12,C[C@@]1(O)CCCN(S(=O)(=O)c2ccc(OCc3ccc(F)cc3Cl)cc2)[C@H]1C(=O)NO,0.9

# Biological target: Neutrophil collagenase (Homo sapiens, UniProt P22894)
# Assay: Inhibitory concentration against MMP-8
# Conditions: not given
# Sequence of Neutrophil collagenase (P22894 whole entry): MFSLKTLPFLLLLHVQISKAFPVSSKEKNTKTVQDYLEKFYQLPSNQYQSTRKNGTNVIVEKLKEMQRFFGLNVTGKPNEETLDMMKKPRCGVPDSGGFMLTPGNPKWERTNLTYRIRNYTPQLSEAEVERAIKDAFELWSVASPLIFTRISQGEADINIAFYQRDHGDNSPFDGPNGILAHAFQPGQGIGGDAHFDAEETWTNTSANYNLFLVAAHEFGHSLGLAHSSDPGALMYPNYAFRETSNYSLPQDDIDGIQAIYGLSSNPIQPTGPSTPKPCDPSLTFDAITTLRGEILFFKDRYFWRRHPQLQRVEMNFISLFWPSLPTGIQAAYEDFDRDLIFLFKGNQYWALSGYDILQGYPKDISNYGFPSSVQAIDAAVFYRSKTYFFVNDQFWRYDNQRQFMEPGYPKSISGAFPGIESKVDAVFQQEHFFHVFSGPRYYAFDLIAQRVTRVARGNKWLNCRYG
row,Structure (SMILES),IC50 [nM]
1,C[C@@]1(O)CCCN(S(=O)(=O)c2ccc(OCc3ccc(F)cc3Cl)cc2)[C@H]1C(=O)NO,1

# Test system: not listed separately
# Assay: Half life in dog
# Assay type: ADME, Canis lupus familiaris
# Conditions: in vivo
row,Structure (SMILES),half-life [h]
1,C[C@@]1(O)CCCN(S(=O)(=O)c2ccc(OCc3ccc(F)cc3Cl)cc2)[C@H]1C(=O)NO,4.6

# Biological target: Stromelysin-1 (Homo sapiens, UniProt P08254)
# Assay: Inhibitory concentration against MMP-3
# Conditions: not given
# Sequence of Stromelysin-1 (P08254 whole entry): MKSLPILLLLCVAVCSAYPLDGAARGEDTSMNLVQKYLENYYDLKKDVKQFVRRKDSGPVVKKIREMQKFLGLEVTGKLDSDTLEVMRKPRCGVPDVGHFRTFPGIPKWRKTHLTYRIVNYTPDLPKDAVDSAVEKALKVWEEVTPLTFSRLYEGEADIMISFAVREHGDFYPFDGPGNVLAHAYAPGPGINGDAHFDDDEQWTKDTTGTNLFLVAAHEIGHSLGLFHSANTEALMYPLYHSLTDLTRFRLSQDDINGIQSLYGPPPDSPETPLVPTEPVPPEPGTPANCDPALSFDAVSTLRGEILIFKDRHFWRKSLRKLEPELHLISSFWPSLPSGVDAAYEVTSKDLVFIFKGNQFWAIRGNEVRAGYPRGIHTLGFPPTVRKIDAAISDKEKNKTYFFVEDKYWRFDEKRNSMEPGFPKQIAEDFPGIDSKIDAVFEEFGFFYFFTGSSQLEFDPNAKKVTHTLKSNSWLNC
row,Structure (SMILES),IC50 [nM]
1,C[C@@]1(O)CCCN(S(=O)(=O)c2ccc(OCc3ccc(F)cc3Cl)cc2)[C@H]1C(=O)NO,5

# Biological target: Disintegrin and metalloproteinase domain-containing protein 17 (Rattus norvegicus, UniProt Q9Z1K9)
# Assay: Inhibitory concentration against rat TACE
# Conditions: not given
# Sequence of Disintegrin and metalloproteinase domain-containing protein 17 (Q9Z1K9 whole entry, the tested form may be a part): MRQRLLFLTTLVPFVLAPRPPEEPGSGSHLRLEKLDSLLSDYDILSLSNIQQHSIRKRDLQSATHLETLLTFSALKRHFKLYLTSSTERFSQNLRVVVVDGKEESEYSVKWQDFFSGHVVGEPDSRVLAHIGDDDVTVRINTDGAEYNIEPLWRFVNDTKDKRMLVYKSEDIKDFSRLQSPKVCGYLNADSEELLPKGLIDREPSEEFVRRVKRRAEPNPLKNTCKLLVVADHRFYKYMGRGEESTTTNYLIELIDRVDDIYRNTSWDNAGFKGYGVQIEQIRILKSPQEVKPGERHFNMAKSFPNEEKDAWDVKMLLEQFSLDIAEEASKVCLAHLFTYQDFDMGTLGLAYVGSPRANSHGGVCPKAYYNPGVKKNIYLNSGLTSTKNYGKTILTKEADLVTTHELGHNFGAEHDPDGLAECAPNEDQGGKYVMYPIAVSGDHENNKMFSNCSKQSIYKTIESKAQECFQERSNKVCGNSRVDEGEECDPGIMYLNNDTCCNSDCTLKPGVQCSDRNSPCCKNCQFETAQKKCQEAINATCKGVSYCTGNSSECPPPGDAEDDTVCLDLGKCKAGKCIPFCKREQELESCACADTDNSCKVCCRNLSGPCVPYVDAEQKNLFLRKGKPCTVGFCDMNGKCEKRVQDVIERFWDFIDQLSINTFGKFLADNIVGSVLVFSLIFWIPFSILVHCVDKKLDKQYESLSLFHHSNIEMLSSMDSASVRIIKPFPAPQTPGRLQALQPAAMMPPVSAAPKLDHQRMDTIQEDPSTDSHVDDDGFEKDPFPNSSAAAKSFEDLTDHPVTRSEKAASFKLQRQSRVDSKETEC
row,Structure (SMILES),IC50 [nM]
1,CCCC[C@]1(O)CCCN(S(=O)(=O)c2ccc(OCc3ccc(F)cc3)cc2)[C@H]1C(=O)NO,23
2,C[C@]1(O)CCCN(S(=O)(=O)c2ccc(OCc3ccc(F)cc3)cc2)[C@H]1C(=O)NO,11

# Test system: not listed separately
# Assay: Half life in rat
# Assay type: ADME
# Conditions: in vivo
# Method in brief: (§1)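 Male Sprague–Dawley rats with jugular vein catheters got an iv bolus of 5 mg/kg in glycerol formal. Jugular blood was drawn at 5, 15 and 30 min and at 1, 2, 4, 6, 8 and 24 h. Plasma was diluted with an equal volume of water, extracted with MTBE and assayed by LC–MS/MS. Parameters were derived by non-compartmental analysis.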
row,Structure (SMILES),half-life [h]
1,C[C@@]1(O)CCCN(S(=O)(=O)c2ccc(OCc3ccc(F)cc3Cl)cc2)[C@H]1C(=O)NO,2

# Test system: Cell line
# Assay: Inhibition of IL-1 induced aggrecan degradation in human osteoarthritic cartilage
# Assay type: functional, cell-based
# Conditions: Cartilage tissue
# Method in brief: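 Articular cartilage came from total knee replacement and was cut into 1 × 2 mm pieces. These were cultured in DMEM with 0.5% fetal bovine serum and stimulated with IL-1α (50 ng/ml) plus oncostatin M (50 ng/ml). After 48 h, released GAG in the medium was measured by DMMB; n = 2.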
row,Structure (SMILES),IC50 [nM]
1,C[C@@]1(O)CCCN(S(=O)(=O)c2ccc(OCc3ccc(F)cc3Cl)cc2)[C@H]1C(=O)NO,6

# Biological target: not listed separately
# Assay: Inhibitory concentration against aggrecanase from porcine chondrocytes using [35S]-sulfate (5 mCi/ml) as radioligand and adding IL-1alpha (5 ng/ml) incubated for 10h
# Set-up: species or system Sus scrofa
# Conditions: not given
# Method in brief: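 Cell-based assay in porcine chondrocytes. Glycosaminoglycan chains were labelled by including [³⁵S]sulfate (5 mCi/ml) in the culture medium, and unincorporated label was washed out before aggrecan degradation was assessed.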
row,Structure (SMILES),IC50 [nM]
1,C[C@@]1(O)CCCN(S(=O)(=O)c2ccc(OCc3ccnc(Cl)c3)cc2)[C@H]1C(=O)NO,15
2,C[C@@]1(O)CCCN(S(=O)(=O)c2ccc(OCc3cccc4cccnc34)cc2)[C@H]1C(=O)NO,19
3,Cc1ccc(F)cc1COc1ccc(S(=O)(=O)N2CCC[C@@](C)(O)[C@@H]2C(=O)NO)cc1,15
4,Cc1ccccc1COc1ccc(S(=O)(=O)N2CCC[C@@](C)(O)[C@@H]2C(=O)NO)cc1,6.9
5,C[C@@]1(O)CCCN(S(=O)(=O)c2ccc(OCc3ccccc3Cl)cc2)[C@H]1C(=O)NO,3.7
6,C[C@@]1(O)CCCN(S(=O)(=O)c2ccc(OCc3ccc(Cl)cc3F)cc2)[C@H]1C(=O)NO,7.9
7,CCCC[C@]1(O)CCCN(S(=O)(=O)c2ccc(OCc3ccc(F)cc3)cc2)[C@H]1C(=O)NO,2000
8,C[C@@]1(O)CCCN(S(=O)(=O)c2ccc(OCc3cccc(Cl)c3)cc2)[C@H]1C(=O)NO,78
9,C[C@]1(O)CCCN(S(=O)(=O)c2ccc(OCc3ccc(F)cc3)cc2)[C@H]1C(=O)NO,> 1000
10,C[C@@]1(O)CCCN(S(=O)(=O)c2ccc(OCc3ccc(F)cc3Cl)cc2)[C@H]1C(=O)NO,1.5

# Test system: not listed separately
# Assay: Clearance in rat
# Assay type: ADME, organism-based
# Conditions: plasma, read-out: Clp
# Method in brief: as §1
row,Structure (SMILES),clearance [mL/min/kg]
1,C[C@@]1(O)CCCN(S(=O)(=O)c2ccc(OCc3ccc(F)cc3Cl)cc2)[C@H]1C(=O)NO,13

# Test system: Cricetinae gen. sp.
# Assay: Potent inhibition of IL-1 induced aggrecan degradation in hamster
# Assay type: functional, Cricetulus griseus
# Conditions: not given
row,Structure (SMILES),ED50 [mg/kg]
1,C[C@@]1(O)CCCN(S(=O)(=O)c2ccc(OCc3ccc(F)cc3Cl)cc2)[C@H]1C(=O)NO,4.6

# Species on record: Bos taurus
# Assay: Inhibition of IL-1 induced aggrecan degradation in bovine nasal cartilage explants
# Assay type: functional
# Conditions: not given
# Method in brief: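 Bovine nasal cartilage plugs (4 mm diameter and length) were cultured in serum-free DMEM with IL-1α plus inhibitor. After 48 h, samples were analysed for GAG content by the DMMB assay.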
row,Structure (SMILES),IC50 [nM]
1,C[C@@]1(O)CCCN(S(=O)(=O)c2ccc(OCc3ccc(F)cc3Cl)cc2)[C@H]1C(=O)NO,10.3

# Test system: not listed separately
# Assay: Clearance in dog
# Assay type: ADME, organism-based, Canis lupus familiaris
# Conditions: plasma, read-out: Clp
row,Structure (SMILES),clearance [mL/min/kg]
1,C[C@@]1(O)CCCN(S(=O)(=O)c2ccc(OCc3ccc(F)cc3Cl)cc2)[C@H]1C(=O)NO,11

# Species on record: Bos taurus
# Assay: Inhibition of IL-1 induced collagen degradation in bovine nasal cartilage explants
# Assay type: functional
# Conditions: not given
row,Structure (SMILES),IC50 [nM]
1,C[C@@]1(O)CCCN(S(=O)(=O)c2ccc(OCc3ccc(F)cc3Cl)cc2)[C@H]1C(=O)NO,100

# Biological target: 72 kDa type IV collagenase (Homo sapiens, UniProt P08253)
# Assay: Inhibitory concentration against MMP-2
# Conditions: not given
# Sequence of 72 kDa type IV collagenase (P08253 whole entry): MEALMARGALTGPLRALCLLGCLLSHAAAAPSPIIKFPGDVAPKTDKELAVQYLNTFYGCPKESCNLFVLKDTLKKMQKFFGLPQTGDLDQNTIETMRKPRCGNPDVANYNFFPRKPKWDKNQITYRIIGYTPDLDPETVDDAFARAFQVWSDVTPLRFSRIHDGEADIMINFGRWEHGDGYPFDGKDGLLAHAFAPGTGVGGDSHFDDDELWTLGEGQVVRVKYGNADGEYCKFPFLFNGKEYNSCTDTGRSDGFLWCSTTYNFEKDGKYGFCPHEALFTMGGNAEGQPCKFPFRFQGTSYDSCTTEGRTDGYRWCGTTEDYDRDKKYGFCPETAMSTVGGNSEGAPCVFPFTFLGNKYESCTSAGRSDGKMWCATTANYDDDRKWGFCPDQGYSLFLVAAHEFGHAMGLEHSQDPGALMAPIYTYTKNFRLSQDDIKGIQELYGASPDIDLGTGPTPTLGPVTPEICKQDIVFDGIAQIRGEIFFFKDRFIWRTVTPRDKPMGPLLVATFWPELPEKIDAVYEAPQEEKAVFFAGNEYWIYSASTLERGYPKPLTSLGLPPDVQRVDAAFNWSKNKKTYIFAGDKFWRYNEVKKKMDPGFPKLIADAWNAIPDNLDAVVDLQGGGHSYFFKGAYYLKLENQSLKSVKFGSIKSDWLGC
row,Structure (SMILES),IC50 [nM]
1,C[C@@]1(O)CCCN(S(=O)(=O)c2ccc(OCc3ccc(F)cc3Cl)cc2)[C@H]1C(=O)NO,4

# Biological target: T1, A disintegrin and metalloproteinase with thrombospondin motifs 4 (Homo sapiens) (UniProt O75173)
# T1 sequence (whole entry): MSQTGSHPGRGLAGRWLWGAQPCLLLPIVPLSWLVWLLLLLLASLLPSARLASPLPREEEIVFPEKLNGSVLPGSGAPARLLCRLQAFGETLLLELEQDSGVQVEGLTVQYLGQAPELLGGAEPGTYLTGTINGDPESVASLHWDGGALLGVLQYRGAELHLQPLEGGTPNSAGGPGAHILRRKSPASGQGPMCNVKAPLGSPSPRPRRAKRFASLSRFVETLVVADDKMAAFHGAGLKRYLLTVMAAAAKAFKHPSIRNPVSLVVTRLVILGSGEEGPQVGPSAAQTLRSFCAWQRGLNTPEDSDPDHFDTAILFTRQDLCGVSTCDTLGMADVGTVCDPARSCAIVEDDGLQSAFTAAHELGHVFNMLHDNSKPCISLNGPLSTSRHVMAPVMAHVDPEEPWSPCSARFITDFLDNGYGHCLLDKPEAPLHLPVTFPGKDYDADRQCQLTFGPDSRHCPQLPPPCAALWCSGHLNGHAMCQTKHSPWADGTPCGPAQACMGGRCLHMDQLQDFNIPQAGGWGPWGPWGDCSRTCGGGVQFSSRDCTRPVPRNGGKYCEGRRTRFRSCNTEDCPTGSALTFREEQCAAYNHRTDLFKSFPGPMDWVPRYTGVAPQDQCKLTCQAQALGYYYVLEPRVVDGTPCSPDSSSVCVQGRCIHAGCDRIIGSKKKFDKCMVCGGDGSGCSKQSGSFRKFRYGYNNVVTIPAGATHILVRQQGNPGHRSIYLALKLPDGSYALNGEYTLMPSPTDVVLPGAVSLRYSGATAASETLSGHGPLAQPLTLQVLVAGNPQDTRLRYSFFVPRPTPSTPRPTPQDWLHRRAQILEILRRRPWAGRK
# Assay: Inhibitory concentration at 500 nM against aggrecanase from porcine chondrocytes using [35S]-sulfate (5 mCi/ml) as radioligand and adding IL-1alpha (5 ng/ml) incubated for 10h
# Conditions: Sus scrofa, target entry is the homologue from another species
row,Structure (SMILES),inhibition [%]
1,COc1ccccc1COc1ccc(S(=O)(=O)N2CCC[C@@](C)(O)[C@@H]2C(=O)NO)cc1,73
2,C[C@@]1(O)CCCN(S(=O)(=O)c2ccc(OCc3ccncc3)cc2)[C@H]1C(=O)NO,8.1

# Biological target: Matrix metalloproteinase-14 (Homo sapiens, UniProt P50281)
# Assay: Inhibitory concentration against MMP-14
# Conditions: not given
row,Structure (SMILES),IC50 [nM]
1,C[C@@]1(O)CCCN(S(=O)(=O)c2ccc(OCc3ccc(F)cc3Cl)cc2)[C@H]1C(=O)NO,83

# Biological target: T2, Interstitial collagenase (Homo sapiens, UniProt P03956)
# T2 sequence (P03956 whole entry): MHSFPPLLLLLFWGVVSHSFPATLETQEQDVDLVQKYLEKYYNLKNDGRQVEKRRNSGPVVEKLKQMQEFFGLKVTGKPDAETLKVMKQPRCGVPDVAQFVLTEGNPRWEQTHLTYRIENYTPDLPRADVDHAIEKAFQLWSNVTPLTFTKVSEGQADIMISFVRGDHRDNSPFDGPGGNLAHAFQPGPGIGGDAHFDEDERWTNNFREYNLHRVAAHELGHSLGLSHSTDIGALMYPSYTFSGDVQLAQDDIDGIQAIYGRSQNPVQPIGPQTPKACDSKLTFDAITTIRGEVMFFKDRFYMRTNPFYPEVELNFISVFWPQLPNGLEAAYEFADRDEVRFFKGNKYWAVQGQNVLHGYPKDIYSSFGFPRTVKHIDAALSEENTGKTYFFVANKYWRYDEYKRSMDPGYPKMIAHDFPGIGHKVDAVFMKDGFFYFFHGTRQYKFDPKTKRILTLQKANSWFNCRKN
# Assay: Inhibitory concentration against MMP-1
# Conditions: not given
row,Structure (SMILES),IC50 [nM]
1,C[C@@]1(O)CCCN(S(=O)(=O)c2ccc(OCc3ccnc(Cl)c3)cc2)[C@H]1C(=O)NO,520
2,C[C@@]1(O)CCCN(S(=O)(=O)c2ccc(OCc3cccc4cccnc34)cc2)[C@H]1C(=O)NO,120
3,COc1ccccc1COc1ccc(S(=O)(=O)N2CCC[C@@](C)(O)[C@@H]2C(=O)NO)cc1,2600
4,Cc1ccccc1COc1ccc(S(=O)(=O)N2CCC[C@@](C)(O)[C@@H]2C(=O)NO)cc1,310
5,C[C@@]1(O)CCCN(S(=O)(=O)c2ccc(OCc3ccc(Cl)cc3F)cc2)[C@H]1C(=O)NO,120
6,CCCC[C@]1(O)CCCN(S(=O)(=O)c2ccc(OCc3ccc(F)cc3)cc2)[C@H]1C(=O)NO,2900
7,C[C@@]1(O)CCCN(S(=O)(=O)c2ccc(OCc3cccc(Cl)c3)cc2)[C@H]1C(=O)NO,860
8,C[C@]1(O)CCCN(S(=O)(=O)c2ccc(OCc3ccc(F)cc3)cc2)[C@H]1C(=O)NO,1100
9,C[C@@]1(O)CCCN(S(=O)(=O)c2ccc(OCc3ccncc3)cc2)[C@H]1C(=O)NO,190
10,C[C@@]1(O)CCCN(S(=O)(=O)c2ccc(OCc3ccc(F)cc3Cl)cc2)[C@H]1C(=O)NO,310
